The values below come from ChEMBL document CHEMBL1135993, “4,5-diphenyltriazol-3-ones: openers of large-conductance Ca(2+)-activated potassium (maxi-K) channels” (J Med Chem, 2002).

The target of the assay is Calcium-activated potassium channel subunit alpha-1 (Mus musculus) (UniProt Q08460). Kind of assay: Percent opening of mouse maxi-K channel expressed in xenopus oocyte at a concentration of 20 umolar under voltage clamp. To be noted: Xenopus laevis oocytes. The format is functional. Put shortly:
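Xenopus laevis oocytes injected with mSlo cRNA 2–6 days before recording, kept at 17 °C in ND96 (mM: NaCl 90, KCl 1.0, CaCl2 1.0, MgCl2 1.0, HEPES 5.0, pH 7.5) with 5% horse serum and penicillin/streptomycin. Two-electrode voltage clamp, steps 500–750 ms, +20 mV increments from −60 mV holding to +140 mV. Compound gravity-perfused at 20 μM. Iberiotoxin-sensitive outward current expressed as percent of control; mean of ≥5 oocytes.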

Sequence of Calcium-activated potassium channel subunit alpha-1 (Mus musculus) (Q08460 whole entry, the tested form may be a part): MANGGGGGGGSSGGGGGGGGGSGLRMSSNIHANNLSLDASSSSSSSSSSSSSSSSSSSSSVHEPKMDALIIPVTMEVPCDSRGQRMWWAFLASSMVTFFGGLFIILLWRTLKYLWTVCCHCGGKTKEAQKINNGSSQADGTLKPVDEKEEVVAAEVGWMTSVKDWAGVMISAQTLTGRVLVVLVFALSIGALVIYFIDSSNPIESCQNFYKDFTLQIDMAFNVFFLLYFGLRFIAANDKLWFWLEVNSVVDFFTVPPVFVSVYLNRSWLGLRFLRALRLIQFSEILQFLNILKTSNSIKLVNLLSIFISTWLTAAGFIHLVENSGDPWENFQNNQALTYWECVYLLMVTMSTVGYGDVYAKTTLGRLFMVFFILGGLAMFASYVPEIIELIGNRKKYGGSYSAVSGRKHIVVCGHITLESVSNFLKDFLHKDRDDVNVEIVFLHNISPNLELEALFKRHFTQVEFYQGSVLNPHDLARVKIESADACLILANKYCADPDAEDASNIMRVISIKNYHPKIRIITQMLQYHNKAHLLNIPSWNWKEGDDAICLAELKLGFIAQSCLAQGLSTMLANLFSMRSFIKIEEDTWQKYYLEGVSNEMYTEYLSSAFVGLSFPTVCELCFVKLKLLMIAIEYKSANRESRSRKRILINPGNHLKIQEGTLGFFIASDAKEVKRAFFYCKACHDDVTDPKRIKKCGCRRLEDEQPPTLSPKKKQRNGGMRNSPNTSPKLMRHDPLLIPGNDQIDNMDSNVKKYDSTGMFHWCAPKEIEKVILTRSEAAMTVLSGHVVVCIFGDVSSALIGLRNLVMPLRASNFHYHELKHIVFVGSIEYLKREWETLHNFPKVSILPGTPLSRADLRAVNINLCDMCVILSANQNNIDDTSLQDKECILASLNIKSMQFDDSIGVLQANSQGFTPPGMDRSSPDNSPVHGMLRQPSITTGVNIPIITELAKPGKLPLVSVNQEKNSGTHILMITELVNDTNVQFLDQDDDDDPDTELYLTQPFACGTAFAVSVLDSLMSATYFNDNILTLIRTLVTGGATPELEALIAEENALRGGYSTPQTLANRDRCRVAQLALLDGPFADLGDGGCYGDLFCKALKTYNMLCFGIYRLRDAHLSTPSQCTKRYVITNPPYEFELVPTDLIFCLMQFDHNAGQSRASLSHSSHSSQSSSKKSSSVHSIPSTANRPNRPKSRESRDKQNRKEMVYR

Consider `Nc1nnc(-c2ccc(C(F)(F)F)cc2)n1-c1cc(Cl)ccc1O`, for which the Activity was 117%.
Under `Oc1ccc(Cl)cc1-c1nnc(O)n1-c1ccc(C(F)(F)F)cc1` stands 123%; under `Oc1ccc(-n2c(O)nnc2-c2ccc(C(F)(F)F)cc2)cc1Cl`, 99%; under `Oc1ccc(Cl)cc1-n1c(O)nnc1-c1cccc(C(F)(F)F)c1`, 138%.
Under `Oc1ccc(Cl)cc1-n1c(O)nnc1-c1cc(C(F)(F)F)cc(C(F)(F)F)c1` stands 159%.
Under `Oc1ccc(Cl)cc1Cc1nnc(O)n1-c1ccc(C(F)(F)F)cc1` stands 84%.
`Oc1ccc(Cl)cc1-n1c(O)nnc1-c1ccccc1`: the Activity is 101%.
Under `Oc1ccc(Cl)cc1-n1c(S)nnc1-c1ccc(C(F)(F)F)cc1` stands 128%; under `Oc1ccc(Cl)cc1Cc1nccn1-c1ccc(C(F)(F)F)cc1`, 105%; under `O=c1[nH]c2cc(C(F)(F)F)ccc2n1-c1cc(C(F)(F)F)ccc1O`, 116%.
Under `O=c1onc(-c2cc(C(F)(F)F)cc(C(F)(F)F)c2)n1-c1cc(Cl)ccc1O` stands 92%; under `O=c1[nH]c2cc(C(F)(F)F)ccc2n1-c1cc(Cl)ccc1O`, 132%; under `Oc1ccc(Cl)cc1-n1cnnc1-c1ccc(C(F)(F)F)cc1`, 102%.
In the case of `Oc1ccc(Cl)cc1-n1c(O)nnc1-c1ccc(F)cc1` it was 118%.
Take `Oc1ccc(Cl)cc1-c1nnc(O)n1Cc1ccc(C(F)(F)F)cc1`: the Activity was 128%.
Under `O=c1onc(-c2ccc(C(F)(F)F)cc2)n1Cc1cc(Cl)ccc1O` stands 101%; under `Oc1ccc(Cl)cc1Cn1c(O)nnc1-c1ccc(C(F)(F)F)cc1`, 109%; under `Oc1ccc(Cl)cc1-n1c(O)nnc1-c1ccc(C(F)(F)F)cc1`, 121%.
Under `Oc1ccc(Cl)cc1-n1c(O)nnc1-c1ccccc1C(F)(F)F` stands 107%.
In the case of `Cn1nc(-c2ccc(C(F)(F)F)cc2)n(-c2cc(Cl)ccc2O)c1=O`, the Activity was 93%.
Take `Oc1ccc(Cl)cc1-n1cncc1-c1ccc(C(F)(F)F)cc1`: the Activity is 126%.
Turning to `Oc1ccc(Cl)cc1-n1c(O)nnc1Cc1ccc(C(F)(F)F)cc1`, the Activity is 125%.
In the case of `Oc1ccc(Cl)c(-n2c(O)nnc2-c2ccc(C(F)(F)F)cc2)c1` it was 101%.
